Experimental findings from ChEMBL document CHEMBL3393046, “Conformationally-locked N-glycosides: exploiting long-range non-glycone interactions in the design of pharmacological chaperones for Gaucher disease” (Eur J Med Chem, 2015) are described below.

For one test, the species on record is Homo sapiens. Nature of the test: Inhibition of alpha-galactosidase (unknown origin) by spectrophotometry.
For test [1], the target named is T1, Lysosomal acid glucosylceramidase (Homo sapiens, UniProt P04062).
T1 sequence (P04062 whole entry): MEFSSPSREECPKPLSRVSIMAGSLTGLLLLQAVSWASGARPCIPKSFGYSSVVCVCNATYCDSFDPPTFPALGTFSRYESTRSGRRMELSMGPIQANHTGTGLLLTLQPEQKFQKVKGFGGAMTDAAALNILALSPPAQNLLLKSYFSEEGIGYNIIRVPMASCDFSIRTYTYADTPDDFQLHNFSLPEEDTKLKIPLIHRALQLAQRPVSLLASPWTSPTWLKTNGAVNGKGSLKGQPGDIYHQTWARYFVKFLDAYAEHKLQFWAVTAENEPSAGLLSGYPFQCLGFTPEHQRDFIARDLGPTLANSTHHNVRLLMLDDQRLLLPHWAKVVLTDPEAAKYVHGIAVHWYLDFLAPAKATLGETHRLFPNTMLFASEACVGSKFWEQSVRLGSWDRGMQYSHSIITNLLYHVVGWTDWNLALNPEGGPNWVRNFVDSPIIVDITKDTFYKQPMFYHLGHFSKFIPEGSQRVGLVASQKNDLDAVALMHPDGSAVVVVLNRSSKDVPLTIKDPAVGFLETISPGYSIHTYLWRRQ
Nature of the test: Inhibition of human beta-glucocerebrosidase at pH 5.0 by spectrophotometry.

Test [2] addresses T1, Lysosomal acid glucosylceramidase. Nature of the test: Inhibition of human beta-glucocerebrosidase at pH 7.0 by spectrophotometry.
The target in test [3] is T2, Alpha-mannosidase (Canavalia ensiformis) (UniProt C0HJB3).
T2 sequence (whole entry): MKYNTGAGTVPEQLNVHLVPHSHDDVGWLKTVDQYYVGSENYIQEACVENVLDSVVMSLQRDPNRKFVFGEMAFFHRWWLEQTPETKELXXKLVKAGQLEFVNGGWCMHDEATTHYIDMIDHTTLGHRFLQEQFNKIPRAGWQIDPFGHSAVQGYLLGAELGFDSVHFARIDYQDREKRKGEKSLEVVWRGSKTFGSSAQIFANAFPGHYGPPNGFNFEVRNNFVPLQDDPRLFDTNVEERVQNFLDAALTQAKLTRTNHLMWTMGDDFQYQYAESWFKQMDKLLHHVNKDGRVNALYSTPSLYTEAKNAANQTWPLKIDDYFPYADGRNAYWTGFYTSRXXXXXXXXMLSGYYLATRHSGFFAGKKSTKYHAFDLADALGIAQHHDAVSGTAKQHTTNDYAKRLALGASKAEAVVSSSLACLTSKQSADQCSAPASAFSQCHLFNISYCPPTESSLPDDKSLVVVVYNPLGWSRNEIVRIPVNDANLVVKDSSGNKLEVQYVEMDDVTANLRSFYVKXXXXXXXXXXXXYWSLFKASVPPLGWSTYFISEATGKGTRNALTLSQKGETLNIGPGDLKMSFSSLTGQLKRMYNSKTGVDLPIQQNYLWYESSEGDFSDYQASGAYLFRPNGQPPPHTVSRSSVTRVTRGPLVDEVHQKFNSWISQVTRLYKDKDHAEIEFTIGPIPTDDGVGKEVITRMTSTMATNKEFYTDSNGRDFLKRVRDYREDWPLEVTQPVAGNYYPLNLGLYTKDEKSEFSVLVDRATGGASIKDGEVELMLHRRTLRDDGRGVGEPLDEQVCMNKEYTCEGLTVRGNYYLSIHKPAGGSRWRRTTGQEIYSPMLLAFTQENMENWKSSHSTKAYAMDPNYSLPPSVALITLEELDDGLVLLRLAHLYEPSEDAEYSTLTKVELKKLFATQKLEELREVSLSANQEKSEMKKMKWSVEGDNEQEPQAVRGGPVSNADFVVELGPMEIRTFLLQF
Description: Inhibition of jack bean alpha-mannosidase at 2 mM incubated for 10 to 30 mins by spectrophotometry. The method, boiled down: (§1)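 Reaction started by adding enzyme to substrate, without or with various inhibitor concentrations, in phosphate or phosphate-citrate buffer (α/β-mannosidase, amyloglucosidase) at each enzyme's optimal pH. Incubation 10–30 min at 37 °C (55 °C for amyloglucosidase), timed for 10–20% conversion. Stopped with 1 M Na₂CO₃, or for trehalase by heating then GLC-Trinder. Absorbance 405 nm (trehalase 492 nm). Approximate Ki from fixed substrate near Km.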

The target of test [4] is Beta-galactosidase (Escherichia coli K-12) (UniProt P00722). Nature of the test: Inhibition of Escherichia coli beta-galactosidase at 2 mM incubated for 10 to 30 mins using o-nitrophenyl beta-D-galactopyranoside substrate by spectrophotometry. The method, boiled down:
as §1

Another test deals with Saccharomyces bayanus. Nature of the test: Inhibition of yeast alpha-glucosidase at 2 mM incubated for 10 to 30 mins using p-nitrophenyl alpha-D-glycopyranoside substrate by spectrophotometry. The method, boiled down: as §1
For the next test, the system named is Prunus dulcis. Nature of the test: Inhibition of almonds beta-glucosidase at 2 mM incubated for 10 to 30 mins using p-nitrophenyl beta-D-glycopyranoside substrate by spectrophotometry. The method, boiled down: as §1
A further test concerns Helix pomatia. Description: Inhibition of Helix pomatia beta-mannosidase at 2 mM incubated for 10 to 30 mins using substrate by spectrophotometry. The method, boiled down:
as §1

The target of test [5] is T3, Uncharacterized protein (Sus scrofa) (UniProt I3LIR5).
T3 sequence (whole entry): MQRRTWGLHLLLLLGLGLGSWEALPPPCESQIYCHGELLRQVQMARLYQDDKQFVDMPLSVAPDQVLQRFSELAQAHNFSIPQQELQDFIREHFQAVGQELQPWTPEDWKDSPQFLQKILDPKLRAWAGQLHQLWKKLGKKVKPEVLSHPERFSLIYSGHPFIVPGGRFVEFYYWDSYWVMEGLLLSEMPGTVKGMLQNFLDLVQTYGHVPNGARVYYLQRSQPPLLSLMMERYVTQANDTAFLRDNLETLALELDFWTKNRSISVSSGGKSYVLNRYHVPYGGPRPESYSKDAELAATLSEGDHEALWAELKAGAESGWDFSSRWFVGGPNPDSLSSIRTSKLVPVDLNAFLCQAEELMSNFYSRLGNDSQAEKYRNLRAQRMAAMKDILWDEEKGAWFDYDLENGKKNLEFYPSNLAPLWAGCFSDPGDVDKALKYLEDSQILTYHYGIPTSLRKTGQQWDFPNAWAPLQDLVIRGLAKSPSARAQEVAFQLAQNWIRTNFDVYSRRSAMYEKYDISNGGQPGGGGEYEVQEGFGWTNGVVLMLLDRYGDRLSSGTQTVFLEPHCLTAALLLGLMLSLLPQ
Nature of the test: Inhibition of pig kidney trehalase at 2 mM incubated for 10 to 30 mins using alpha,alpha'-trehalose substrate by spectrophotometry. The method, boiled down:
as §1

Test [6] has as its target Lysosomal alpha-glucosidase (Homo sapiens) (UniProt P10253). Nature of the test: Inhibition of alpha-glucosidase (unknown origin) by spectrophotometry.
Test [7] addresses Alpha-galactosidase (Coffea arabica) (UniProt Q42656). Nature of the test: Inhibition of green coffee alpha-galactosidase at 2 mM incubated for 10 to 30 mins using p-nitrophenyl alpha-D-glycopyranoside substrate by spectrophotometry. The method, boiled down:
as §1

Another test deals with Saccharomyces cerevisiae. Description: Inhibition of yeast isomaltase at 2 mM incubated for 10 to 30 mins by spectrophotometry. The method, boiled down: as §1

Active and inactive are the calls of the source. No cut-off for these calls is given here.

Sequence of Alpha-galactosidase (Coffea arabica) (Q42656 16-378 limits assumed): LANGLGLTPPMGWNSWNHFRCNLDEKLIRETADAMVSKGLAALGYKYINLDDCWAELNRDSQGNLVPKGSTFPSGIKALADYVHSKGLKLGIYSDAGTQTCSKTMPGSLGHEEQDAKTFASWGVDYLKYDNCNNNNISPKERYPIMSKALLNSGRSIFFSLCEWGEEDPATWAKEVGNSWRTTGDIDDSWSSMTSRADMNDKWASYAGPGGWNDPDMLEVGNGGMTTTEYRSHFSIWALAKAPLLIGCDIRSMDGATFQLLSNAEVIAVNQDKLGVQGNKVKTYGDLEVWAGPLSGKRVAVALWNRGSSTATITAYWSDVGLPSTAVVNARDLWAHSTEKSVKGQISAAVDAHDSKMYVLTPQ
Sequence of Beta-galactosidase (Escherichia coli K-12) (P00722 whole entry): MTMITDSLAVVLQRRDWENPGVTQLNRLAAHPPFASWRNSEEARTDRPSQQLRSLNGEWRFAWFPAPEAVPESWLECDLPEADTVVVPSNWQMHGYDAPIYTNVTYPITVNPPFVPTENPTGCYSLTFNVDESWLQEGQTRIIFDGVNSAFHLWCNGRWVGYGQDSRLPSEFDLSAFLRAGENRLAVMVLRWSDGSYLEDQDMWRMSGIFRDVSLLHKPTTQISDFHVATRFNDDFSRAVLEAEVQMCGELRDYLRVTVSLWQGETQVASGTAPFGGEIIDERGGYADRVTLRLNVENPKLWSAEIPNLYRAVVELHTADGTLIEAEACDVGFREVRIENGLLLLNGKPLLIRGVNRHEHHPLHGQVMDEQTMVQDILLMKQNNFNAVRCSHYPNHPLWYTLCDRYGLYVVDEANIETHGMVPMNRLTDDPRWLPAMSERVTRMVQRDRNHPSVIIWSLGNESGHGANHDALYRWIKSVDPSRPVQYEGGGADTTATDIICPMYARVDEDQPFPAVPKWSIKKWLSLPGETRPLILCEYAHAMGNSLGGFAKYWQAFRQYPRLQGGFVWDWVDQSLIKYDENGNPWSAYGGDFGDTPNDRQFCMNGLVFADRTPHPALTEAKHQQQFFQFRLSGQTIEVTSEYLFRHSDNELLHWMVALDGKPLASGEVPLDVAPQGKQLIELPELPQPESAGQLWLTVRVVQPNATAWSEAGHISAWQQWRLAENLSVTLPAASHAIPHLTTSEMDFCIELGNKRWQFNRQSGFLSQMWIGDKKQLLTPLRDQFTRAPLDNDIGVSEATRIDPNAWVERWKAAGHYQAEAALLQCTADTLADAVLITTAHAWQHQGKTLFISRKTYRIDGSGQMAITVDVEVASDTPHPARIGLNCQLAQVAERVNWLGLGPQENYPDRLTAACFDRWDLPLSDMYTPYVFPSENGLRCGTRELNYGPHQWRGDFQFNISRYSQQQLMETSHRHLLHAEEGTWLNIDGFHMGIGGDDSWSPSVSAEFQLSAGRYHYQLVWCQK

A word on the IC50: it is the concentration at which inhibition is half-maximal. `OC[C@H]1O[C@@H]2N=C(SCCCCCCCCCCCCCCCCSC3=N[C@H]4O[C@H](CO)[C@@H](O)[C@H](O)[C@H]4O3)O[C@@H]2[C@@H](O)[C@@H]1O`: the inhibition result (in the test listed under Homo sapiens; in [3]; in test [4]; with Saccharomyces bayanus; in the test on Prunus dulcis; with Helix pomatia) was “inactive” throughout. Further, the inhibition entry (in test [5]; in [6]; in test [7]; with Saccharomyces cerevisiae) was “inactive” each time. In addition, the 50% inhibitory concentration (IC50) result in test [1] and in [2] was “Not Active” in each case.

On to `OC[C@H]1O[C@@H]2N=C(SCCCCCCCCCCCCCCCCF)O[C@@H]2[C@@H](O)[C@@H]1O`, for which the inhibition result (in the test listed under Homo sapiens; in [3]; in test [4]; with Saccharomyces bayanus; in the test with Prunus dulcis; in the test with Helix pomatia) was “inactive” throughout. In addition, the inhibition result (in test [5]; in test [6]; in [7]; with Saccharomyces cerevisiae) was “inactive” in each case. Also, the IC50 in test [1] (read-out: IC50) is 27 µM; in [2] (read-out: IC50), 3.9 µM.

On to `COC(=O)CCCCCCCCCCCCCCCSC1=N[C@H]2O[C@H](CO)[C@@H](O)[C@H](O)[C@H]2O1`, for which the inhibition entry (in the test listed under Homo sapiens; in test [3]; in [4]; in the test with Saccharomyces bayanus; with Prunus dulcis; with Helix pomatia) was “inactive” throughout. The inhibition entry (in [5]; in test [6]; in [7]; with Saccharomyces cerevisiae) was “inactive” each time. For the same molecule, the results for the half-maximal inhibitory concentration (IC50) in test [1] (read-out: IC50) and in test [2] (read-out: IC50) were 300 µM and 33 µM, respectively.

Take `OCCCCCCCCCCCCCCCCSC1=N[C@H]2O[C@H](CO)[C@H](O)[C@H](O)[C@H]2O1`: the inhibition result (in the test filed under Homo sapiens; in test [3]; in [4]; in the test on Saccharomyces bayanus; in the test with Prunus dulcis; in the test with Helix pomatia) was “inactive” throughout. Also, the inhibition entry (in test [5]; in [6]; in [7]; with Saccharomyces cerevisiae) was “inactive” in each case. The IC50 entry in [1] and in [2] was “Not Active” in each case.
